From ChEMBL document CHEMBL1156277, “Discovery of N-methyl-4-(4-methoxyanilino)quinazolines as potent apoptosis inducers. Structure-activity relationship of the quinazoline ring” (Bioorg Med Chem Lett, 2010)

How the values were obtained:
T47D [1] = test: Induction of apoptosis in human T47D cells assessed as caspase activation; assay type: functional, cell-based
Procedure, shortened: (§1)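 Cell- and caspase-based HTS assay in human breast cancer T47D and human non-small cell lung cancer H1299 cells. Caspase-3 activation was read with fluorescent caspase-3 substrates and reported as EC50. Data are the mean of three or more experiments ± SEM.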

T47D [2] = test: Selectivity ratio EC50 for human H1299 cells over EC50 for human T47D cells; assay type: functional
NCI-H1299 = test: Induction of apoptosis in human H1299 cells assessed as caspase activation; assay type: functional, cell-based; procedure, shortened: as §1
[3] = Inhibition of tubulin polymerization
[4] = Ratio of AUC in brain to plasma in mouse at 2.5 mg/kg, iv; assay type: ADME, organism-based; set-up: dose 2.5 mg/kg, route intravenous; conditions: brain and plasma, read-out: Ratio AUC
Procedure, shortened: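 Mice got a single intravenous dose. Compound levels in plasma from blood samples and in homogenized whole brain were determined by LC–MS/MS. Brain/plasma ratio was calculated from the areas under the concentration–time curves.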

SMILES | EC50 (T47D [1]) [nM] | Selectivity ratio (T47D [2]) | EC50 (NCI-H1299) [nM] | IC50 [3] [nM] | Kp [4]
COc1ccc(N(C)c2nc(C)nc3ccc(NC(C)=O)cc23)cc1 | 960 | 1.5 | 1400 |  | 
COc1ccc(N(C)c2nc(C)nc3cc(N)ccc23)cc1 | 780 | 0.73 | 570 | 2000 | 
COc1ccc(N(C)c2nc(C)nc3cc(N=[N+]=[N-])ccc23)cc1 | 110 | 1.2 | 130 |  | 
COc1ccc(N(C)c2nc(C)nc3ncccc23)cc1 | 15 | 1.4 | 21 |  | 1.8
COc1ccc(N(C)c2nc(C)nc3ccc([N+](=O)[O-])cc23)cc1 | 400 | 0.33 | 130 |  | 
COc1ccc(N(C)c2nc(C)nc3cc([N+](=O)[O-])ccc23)cc1 | > 10000 | 2 | > 10000 |  | 
COc1ccc(N(C)c2nccc3ccccc23)cc1 | 600 | 2 | 960 | 400 | 
COc1ccc(N(C)c2ccnc3ccccc23)cc1 | 21 | 2 | 26 |  | 9.2
COc1ccc(N(C)c2nnnc3ccccc23)cc1 | 17 | 2 | 45 |  | 
COc1ccc(N(C)c2nc(C)nc3nccnc23)cc1 | 29 | 1.2 | 36 |  | 2.1
COc1ccc(N(C)c2nc(C)nc3cccc(OC)c23)cc1 | 4 | 2 | 8 | 400 | 
COc1ccc(N(C)c2nc(C)nc3ccc(N)cc23)cc1 | 8 | 2 | 14 |  | 3.6
COc1ccc(N(C)c2nc(C)nc3ccc(N(C)C)cc23)cc1 | 450 | 3.1 | 1400 |  | 
COc1ccc(N(C)c2nc(C)nc3ccccc23)cc1 [VERUBULIN] |  |  | 7 | 2000 | 
